Measurements published in ChEMBL document CHEMBL3853336, “Novel selective glucocorticoid receptor agonists (SEGRAs) with a covalent warhead for long-lasting inhibition” (Bioorg Med Chem Lett, 2016).

What was measured:
[1] = target: T1, Glucocorticoid receptor (Homo sapiens) (UniProt P04150); assay: Displacement of [3H]-dexamethasone from GR receptor in human IM-9 cytosolic extracts using buffer solution without beta-mercaptoethanol at 100 nM preincubated for 6 hrs followed by washout and second incubation with [3H]-dexamethasone for 24 hrs relative to control
T1 sequence (whole entry): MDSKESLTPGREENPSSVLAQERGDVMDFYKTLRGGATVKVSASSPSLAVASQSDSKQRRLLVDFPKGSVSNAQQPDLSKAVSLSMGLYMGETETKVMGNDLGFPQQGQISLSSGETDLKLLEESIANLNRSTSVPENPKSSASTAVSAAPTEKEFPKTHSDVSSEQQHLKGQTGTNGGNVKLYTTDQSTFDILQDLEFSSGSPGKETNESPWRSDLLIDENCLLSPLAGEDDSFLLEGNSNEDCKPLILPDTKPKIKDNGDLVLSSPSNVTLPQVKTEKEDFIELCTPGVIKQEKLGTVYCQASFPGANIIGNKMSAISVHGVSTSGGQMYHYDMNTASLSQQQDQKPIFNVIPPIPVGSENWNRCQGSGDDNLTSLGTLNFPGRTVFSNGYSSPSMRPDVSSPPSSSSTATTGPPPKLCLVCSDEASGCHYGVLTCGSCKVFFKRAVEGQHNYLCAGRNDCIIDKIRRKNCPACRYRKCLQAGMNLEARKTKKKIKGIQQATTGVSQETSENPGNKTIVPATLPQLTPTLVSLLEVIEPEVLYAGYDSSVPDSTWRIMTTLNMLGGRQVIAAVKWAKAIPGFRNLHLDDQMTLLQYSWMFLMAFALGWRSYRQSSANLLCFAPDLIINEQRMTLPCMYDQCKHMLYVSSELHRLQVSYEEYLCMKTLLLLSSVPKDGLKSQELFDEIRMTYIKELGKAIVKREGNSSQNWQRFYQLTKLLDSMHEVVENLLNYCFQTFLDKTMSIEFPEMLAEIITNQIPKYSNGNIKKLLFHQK
Summary of the method: (§1)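 Repeat of the wash-out protocol in buffers free of β-mercaptoethanol, with a second batch of dexamethasone mesylate. IM-9 cytosol (240 µg/assay) preincubated 6 h at 100 nM (cortisol 60 nM), charcoal-stripped and centrifuged, then given 3 nM [3H]-dexamethasone. Binding was read before wash-out or at 1–24 h as % inhibition of control, in duplicate.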

[2] = target: T1, Glucocorticoid receptor (Homo sapiens); assay: Displacement of [3H]-dexamethasone from GR receptor in human IM-9 cytosolic extracts using buffer solution without beta-mercaptoethanol at 100 nM preincubated for 6 hrs followed by washout and second incubation with [3H]-dexamethasone for 4 hrs relative to control; summary of the method: as §1
[3] = target: T1, Glucocorticoid receptor (Homo sapiens); assay: Displacement of [3H]-dexamethasone from GR receptor in human IM-9 cytosolic extracts at 100 nM preincubated for 6 hrs followed by washout and second incubation with [3H]-dexamethasone for 16 hrs relative to control
Summary of the method: (§2)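 IM-9 cytosol (240 µg/assay) preincubated 6 h with ligand (100 nM, or 60 nM for cortisol). Unbound ligand was stripped with activated charcoal and centrifugation, then 3 nM [3H]-dexamethasone was added. Binding was read after 1, 2, 3, 4, 16 or 24 h of second incubation as % inhibition of control specific binding, in duplicate.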

[4] = target: T1, Glucocorticoid receptor (Homo sapiens); assay: Displacement of [3H]-dexamethasone from GR receptor in human IM-9 cytosolic extracts using buffer solution without beta-mercaptoethanol at 100 nM preincubated for 6 hrs followed by washout and second incubation with [3H]-dexamethasone for 2 hrs relative to control; summary of the method: as §1
[5] = target: T1, Glucocorticoid receptor (Homo sapiens); assay: Displacement of [3H]-dexamethasone from GR receptor in human IM-9 cytosolic extracts using buffer solution without beta-mercaptoethanol at 100 nM preincubated for 6 hrs followed by washout and second incubation with [3H]-dexamethasone for 1 hr relative to control; summary of the method: as §1
[6] = target: T1, Glucocorticoid receptor (Homo sapiens); assay: Displacement of [3H]-dexamethasone from GR receptor in human IM-9 cytosolic extracts at 100 nM preincubated for 6 hrs followed by [3H]-dexamethasone addition relative to control
[7] = target: T1, Glucocorticoid receptor (Homo sapiens); assay: Displacement of [3H]-dexamethasone from GR receptor in human IM-9 cytosolic extracts using buffer solution without beta-mercaptoethanol at 100 nM preincubated for 6 hrs followed by [3H]-dexamethasone addition relative to control; summary of the method: as §1
[8] = target: T1, Glucocorticoid receptor (Homo sapiens); assay: Displacement of [3H]-dexamethasone from GR receptor in human IM-9 cytosolic extracts using buffer solution without beta-mercaptoethanol at 100 nM preincubated for 6 hrs followed by washout and second incubation with [3H]-dexamethasone for 16 hrs relative to control; summary of the method: as §1
[9] = target: T1, Glucocorticoid receptor (Homo sapiens); assay: Displacement of [3H]-dexamethasone from GR receptor in human IM-9 cytosolic extracts using buffer solution without beta-mercaptoethanol at 100 nM preincubated for 6 hrs followed by washout and second incubation with [3H]-dexamethasone for 3 hrs relative to control; summary of the method: as §1
[10] = target: T1, Glucocorticoid receptor (Homo sapiens); assay: Displacement of [3H]-dexamethasone from human GR receptor at 1 uM relative to control
Summary of the method: (§3)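 Human GR radioligand binding with soluble receptor from IM-9 cells and 1.5 nM [3H]-dexamethasone, with test ligand at 1 µM or 0.1 µM. Specific binding reported as % inhibition of control, in duplicate.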

[11] = target: T1, Glucocorticoid receptor (Homo sapiens); assay: Displacement of [3H]-dexamethasone from GR receptor in human IM-9 cytosolic extracts at 100 nM preincubated for 6 hrs followed by washout and second incubation with [3H]-dexamethasone for 1 hr relative to control; summary of the method: as §2
[12] = target: T1, Glucocorticoid receptor (Homo sapiens); assay: Displacement of [3H]-dexamethasone from human GR receptor at 0.1 uM relative to control; summary of the method: as §3
[13] = target: T1, Glucocorticoid receptor (Homo sapiens); assay: Displacement of [3H]-dexamethasone from GR receptor in human IM-9 cytosolic extracts at 100 nM preincubated for 6 hrs followed by washout and second incubation with [3H]-dexamethasone for 24 hrs relative to control; summary of the method: as §2
[14] = target: T1, Glucocorticoid receptor (Homo sapiens); assay: Displacement of [3H]-dexamethasone from GR receptor in human IM-9 cytosolic extracts at 100 nM preincubated for 6 hrs followed by washout and second incubation with [3H]-dexamethasone for 2 hrs relative to control; summary of the method: as §2
[15] = target: T1, Glucocorticoid receptor (Homo sapiens); assay: Displacement of [3H]-dexamethasone from GR receptor in human IM-9 cytosolic extracts at 100 nM preincubated for 6 hrs followed by washout and second incubation with [3H]-dexamethasone for 3 hrs relative to control; summary of the method: as §2
[16] = target: T1, Glucocorticoid receptor (Homo sapiens); assay: Displacement of [3H]-dexamethasone from GR receptor in human IM-9 cytosolic extracts at 60 nM preincubated for 6 hrs followed by washout and second incubation with [3H]-dexamethasone for 3 hrs relative to control; summary of the method: as §2
[17] = target: T1, Glucocorticoid receptor (Homo sapiens); assay: Displacement of [3H]-dexamethasone from GR receptor in human IM-9 cytosolic extracts at 60 nM preincubated for 6 hrs followed by [3H]-dexamethasone addition relative to control
[18] = target: T1, Glucocorticoid receptor (Homo sapiens); assay: Displacement of [3H]-dexamethasone from GR receptor in human IM-9 cytosolic extracts at 60 nM preincubated for 6 hrs followed by washout and second incubation with [3H]-dexamethasone for 1 hr relative to control; summary of the method: as §2
[19] = target: T1, Glucocorticoid receptor (Homo sapiens); assay: Displacement of [3H]-dexamethasone from GR receptor in human IM-9 cytosolic extracts at 60 nM preincubated for 6 hrs followed by washout and second incubation with [3H]-dexamethasone for 24 hrs relative to control; summary of the method: as §2
[20] = target: T1, Glucocorticoid receptor (Homo sapiens); assay: Displacement of [3H]-dexamethasone from GR receptor in human IM-9 cytosolic extracts at 60 nM preincubated for 6 hrs followed by washout and second incubation with [3H]-dexamethasone for 2 hrs relative to control; summary of the method: as §2
[21] = target: T1, Glucocorticoid receptor (Homo sapiens); assay: Displacement of [3H]-dexamethasone from GR receptor in human IM-9 cytosolic extracts using buffer solution without beta-mercaptoethanol at 60 nM preincubated for 6 hrs followed by washout and second incubation with [3H]-dexamethasone for 16 hrs relative to control; summary of the method: as §1
[22] = target: T1, Glucocorticoid receptor (Homo sapiens); assay: Displacement of [3H]-dexamethasone from GR receptor in human IM-9 cytosolic extracts at 60 nM preincubated for 6 hrs followed by washout and second incubation with [3H]-dexamethasone for 16 hrs relative to control; summary of the method: as §2
[23] = target: T1, Glucocorticoid receptor (Homo sapiens); assay: Displacement of [3H]-dexamethasone from GR receptor in human IM-9 cytosolic extracts using buffer solution without beta-mercaptoethanol at 60 nM preincubated for 6 hrs followed by [3H]-dexamethasone addition relative to control; summary of the method: as §1
[24] = target: T1, Glucocorticoid receptor (Homo sapiens); assay: Displacement of [3H]-dexamethasone from GR receptor in human IM-9 cytosolic extracts using buffer solution without beta-mercaptoethanol at 60 nM preincubated for 6 hrs followed by washout and second incubation with [3H]-dexamethasone for 24 hrs relative to control; summary of the method: as §1
[25] = target: T1, Glucocorticoid receptor (Homo sapiens); assay: Displacement of [3H]-dexamethasone from GR receptor in human IM-9 cytosolic extracts at 60 nM preincubated for 6 hrs followed by washout and second incubation with [3H]-dexamethasone for 4 hrs relative to control; summary of the method: as §2
[26] = target: T1, Glucocorticoid receptor (Homo sapiens); assay: Displacement of [3H]-dexamethasone from GR receptor in human IM-9 cytosolic extracts at 100 nM preincubated for 6 hrs followed by washout and second incubation with [3H]-dexamethasone for 4 hrs relative to control; summary of the method: as §2

| inhibition [1] [%] | inhibition [2] [%] | inhibition [3] [%] | inhibition [5] [%] | inhibition [6] [%] | inhibition [7] [%] | inhibition [8] [%] | inhibition [9] [%] | inhibition [10] [%] | inhibition [11] [%] | inhibition [12] [%] | inhibition [13] [%] | inhibition [14] [%] | inhibition [15] [%] | Compound | also measured |
| --- | --- | --- | --- | --- | --- | --- | --- | --- | --- | --- | --- | --- | --- | --- | --- |
| 8 | 0 | 1 | -1 | 78 | 78 | 37 | -6 | 92 | -4 | 78 | 2 | – | – | CCN(CC(O)(CNC(=O)c1cnn(-c2ccc(F)cc2)c1N)C(F)(F)F)C(=O)c1c(Cl)ccc(NC(=O)CCl)c1Cl (configuration not stated) | inhibition [4]: -8% |
| 13 | 3 | 13 | 3 | 93 | 93 | 46 | -2 | – | 7 | – | 23 | 3 | 7 | C[C@@H]1C[C@H]2[C@@H]3CCC4=CC(=O)C=C[C@]4(C)[C@@]3(F)[C@@H](O)C[C@]2(C)[C@@]1(O)C(=O)COS(C)(=O)=O | – |
| – | – | – | – | – | – | – | – | – | – | – | – | – | – | C[C@]12CCC(=O)C=C1CC[C@@H]1[C@@H]2[C@@H](O)C[C@@]2(C)[C@H]1CC[C@]2(O)C(=O)CO | inhibition [16]: 4%; inhibition [17]: 69%; inhibition [18]: 3%; inhibition [19]: 12%; inhibition [20]: 6%; inhibition [21]: 16%; inhibition [22]: 5%; inhibition [23]: 69%; inhibition [24]: -8%; inhibition [25]: -1% |
| -2 | -10 | 31 | – | 74 | 74 | -5 | – | 96 | 21 | 74 | – | 17 | 24 | C=CC(=O)Nc1ccc(Cl)c(C(=O)N(CC)CC(O)(CNC(=O)c2cnn(-c3ccc(F)cc3)c2N)C(F)(F)F)c1Cl (configuration not stated) | inhibition [26]: 6% |
